Assay results of several laboratories.
Protocols differ between the studies behind these lines.
CDK18: Cyclin-dependent kinase 18 (CDK18, Homo sapiens, UniProt Q07002)
CDK18 with cyclin Y: Cyclin-dependent kinase 18, with cyclin Y (CDK18, Homo sapiens, UniProt Q07002)

Nc1ncnc2occ(-c3ccc(NC(=O)Nc4cc(C(F)(F)F)ccc4F)cc3)c12 has a remaining signal of 0.1% (CDK18; cell-free assay, inhibitor; 20 µM).
With CN1CC(Oc2cnc(C#N)cc2-c2ccn3nc(NC(=O)C4CC4)cc3c2)C1 the inhibition was 1% (CDK18 with cyclin Y; enzyme activity, inhibitor; 1 µM).
O=[N+]([O-])c1cccc2[nH]c(CNc3nc(N4CCOCC4)nc4c3ncn4-c3ccsc3)nc12 has a binding vs control of 62% (CDK18; binding, competition with immobilised ligand; 10 µM).
With Cc1ccc(C(=O)NCc2ccsc2)cc1C#Cc1cn(C(C)C)c2ncnc(N)c12 the activity vs control was 82% (CDK18 with cyclin Y; enzyme activity, inhibitor; 1 µM).
For Cc1ccc(C(=O)Nc2ccc(CN3CCN(C)CC3)c(C(F)(F)F)c2)cc1C#Cc1cnc2cccnn12, the remaining activity was 89% (CDK18; enzyme activity, inhibitor; 23.5 nM).
CSc1cccnc1N1CCN(Cc2nc3ccccc3[nH]2)CC1 gave a remaining binding of 100% (CDK18; cell-free assay, competition with immobilised ligand; 1 µM).
The binding vs control of Fc1cccc(-n2cnc3c(NCc4nc5c(F)c(F)ccc5[nH]4)nc(N4CCOCC4)nc32)c1 is reported as 37% (CDK18; binding, competition with immobilised ligand; 10 µM).
The remaining activity of Cc1sc(C(=O)NC2COC2)cc1-n1cc(NC(=O)Nc2c(F)cccc2Cl)cn1 is reported as 119% (CDK18 with cyclin Y; enzyme activity, inhibitor; 10 µM).
O=C(NS(=O)(=O)c1ccc(NCC2CCOCC2)c([N+](=O)[O-])c1)c1ccc(N2CCN(Cc3ccc(C(F)(F)F)cc3-c3ccc(Cl)cc3)CC2)cc1Oc1cnc2[nH]ccc2c1 gave a remaining binding of 100% (CDK18; cell-free assay, competition with immobilised ligand; 1 µM).
COc1cc(Cl)c(C(=O)N[C@@H](CN[C@H]2CC[C@@H](N)CC2)Cc2ccc(C#N)cc2)cc1-c1ccc(CN[C@H](C)c2ccc(C)cc2)o1 gave a remaining activity of 103% (CDK18 with cyclin Y; enzyme activity, inhibitor; 1 µM).
With O=C(Nc1cnn(-c2csc(C(=O)NC3COC3)c2)c1)Nc1ccccc1Cl the remaining activity was 101% (CDK18 with cyclin Y; enzyme activity, inhibitor; 5 µM).
